Series [1] concerns the target T1, Glutamate NMDA receptor; GRIN1/GRIN2A (Homo sapiens, UniProt Q05586+Q12879). Put plainly: Positive allosteric modulation of recombinant human GluN1/GluN2A receptor stably expressed in HEK293 cells assessed as increase in glycine/L-glutamate-induced channel current at -70 mV holding potential by IonWork […] method. The format is cell-based. The method, boiled down: (§1)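 Stable HEK293 lines expressing GluN1/GluN2A or GluN1/GluN2B, measured by automated whole-cell patch clamp (Ionworks Barracuda). Cells were held at -70 mV and stepped to -45 mV during agonist application (EC20 L-glutamate plus 50 µM glycine). The test article was first pre-applied alone for 5 min, then co-applied with agonist to record potentiation. Concentration-response percent potentiation gave EC50 and Emax.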
(In general: Two-electrode voltage clamp holds a large cell at a set potential and records current.)

In series [2] the target is T1, Glutamate NMDA receptor; GRIN1/GRIN2A. Description: Positive allosteric modulation of recombinant human GluN1/GluN2A receptor stably expressed in HEK293 cells assessed as increase in glycine/L-glutamate-induced channel current at -70 mV holding potential by IonWork […] method relative to control. The format is cell-based. The gist of the method:
as §1

The target in series [3] is T2, Glutamate NMDA receptor; GRIN1/GRIN2B (Homo sapiens, UniProt Q05586+Q13224). Put plainly: Positive allosteric modulation of recombinant human GluN1/GluN2B receptor stably expressed in HEK293 cells assessed as increase in glycine/L-glutamate-induced channel current at -70 mV holding potential by IonWork […] method. It is filed as cell-based. The gist of the method: as §1

Series [4] concerns the target T1, Glutamate NMDA receptor; GRIN1/GRIN2A. Put plainly: Positive allosteric modulation of recombinant human GluN1/GluN2A receptor expressed in Xenopus laevis oocytes assessed as increase in glycine/L-glutamate-induced channel current at -80 mV holding potential by two-electrode voltage clamp method. It is filed as cell-based.
For series [5] the target is unchanged. Put plainly: Positive allosteric modulation of recombinant human GluN1/GluN2A receptor expressed in Xenopus laevis oocytes assessed as increase in glycine/L-glutamate-induced channel current at -80 mV holding potential by two-electrode voltage clamp method relative to control. The format is cell-based.
Series [6] can be described thus: Positive allosteric modulation of recombinant dog GluN1/GluN2A receptor expressed in Xenopus laevis oocytes assessed as increase in glycine/L-glutamate-induced channel current at -80 mV holding potential by two-electrode voltage clamp method. The settings on record: Canis lupus familiaris. The format is cell-based.
For another series, the species on record is Canis lupus familiaris. Put plainly: Positive allosteric modulation of recombinant dog GluN1/GluN2A receptor expressed in Xenopus laevis oocytes assessed as increase in glycine/L-glutamate-induced channel current at -80 mV holding potential by two-electrode voltage clamp method relative to control. It is filed as cell-based.
The target in series [7] is Glutamate NMDA receptor; Grin1/Grin2a (Rattus norvegicus, UniProt P35439+Q00959). Put plainly: Positive allosteric modulation of recombinant rat GluN1/GluN2A receptor expressed in Xenopus laevis oocytes assessed as increase in glycine/L-glutamate-induced channel current at -80 mV holding potential by two-electrode voltage clamp method. It is filed as cell-based.
Series [8] deals with Glutamate NMDA receptor; Grin1/Grin2a (Rattus norvegicus) (UniProt P35439+Q00959). Description: Positive allosteric modulation of recombinant rat GluN1/GluN2A receptor expressed in Xenopus laevis oocytes assessed as increase in glycine/L-glutamate-induced channel current at -80 mV holding potential by two-electrode voltage clamp method relative to control. The format is cell-based.

Series [9] can be described thus: Stability in human liver microsomes. As to conditions: read-out: Stability. The format is ADME, Microsome.
A short description of series [10]: Stability in rat liver microsomes. The format is ADME, Microsome. The settings on record: read-out: Stability. A general note: Liver microsomes are vesicles of endoplasmic reticulum, rich in cytochrome P450 enzymes.
The nature of series [11]: Clearance in iv dosed rat. As to conditions: in vivo. It is filed as ADME, organism-based.
Series [12] is described as follows: Volume of distribution at steady state in rat. It is filed as ADME. The settings on record: in vivo, read-out: Vdss.
Series [13] in a line: Half life in rat. It is filed as ADME. As to conditions: in vivo.
Series [14] in a line: Oral bioavailability in rat. It is filed as ADME, organism-based. As to conditions: in vivo.
Series [15] addresses T2, Glutamate NMDA receptor; GRIN1/GRIN2B. Put plainly: Positive allosteric modulation of recombinant human GluN1/GluN2B receptor stably expressed in HEK293 cells assessed as increase in glycine/L-glutamate-induced channel current at -70 mV holding potential by IonWork whole cell patch clamp method relative to control.

Each structure is given as a SMILES string.

A word on the EC50: it is the concentration needed to bring the measured effect to its halfway point. As a reminder, the Emax is the maximal effect, on the per cent scale that the assay sets. The clearance is the rate of elimination divided by the concentration. As a reminder, the half-life is how long it takes for the measured level to halve. Broadly, the bioavailability is the share of a dose that reaches the circulation, judged against a reference dose that is usually intravenous. Read a high bioavailability as good availability.

Consider `CC(C)[C@@H](O)CC[C@@H](C)[C@H]1CC[C@H]2[C@@H]3CC=C4C[C@@H](O)CC[C@]4(C)[C@H]3CC[C@]12C`, for which the EC50 in [1] amounted to 0.15 µM; in series [3], 0.53 µM; in series [4], 0.3 µM; in [6], 0.65 µM; in [7], 0.65 µM. The Emax in [2] is 210%; in series [5], 73%; in the series filed under Canis lupus familiaris, 130%; in [8], 180%; in series [15], 150%. The microsomal CLint in [9] came out at 10 µL/min/mg; in series [10], 52 µL/min/mg. Besides, in series [11], the clearance was 98.3 mL/min/kg. For the same compound, in series [12], the Vd is 2.5 L/kg. Also, in series [13], the half-life is 32.4 min. Further, in [14], the bioavailability is 9%.

Values taken from ChEMBL document CHEMBL4406822, “Neuroactive Steroid N-Methyl-d-aspartate Receptor Positive Allosteric Modulators: Synthesis, SAR, and Pharmacological Activity” (J Med Chem, 2019).
